# Screening data as filed in PubChem BioAssay.
# CAL PDZ FP-1 – CAL PDZ (human) peptide binding inhibition; Q9HD26; purified CAL PDZ, TMR-peptide fluorescence polarization, 1 h; inhibition, % at 24.9 µM; actives 0.92% (n = 300,000); AID 602252;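 active = mean inhibition of at least 30% with at least half of replicates also reaching 30%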;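 also: 0% = DMSO neutral control and 100% = excess unlabeled competitor peptide PRC23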
# dFosB act-1 – mouse delta FosB homodimer activation. P13346. activation, % at 25 µM. purified delta FosB, TAMRA-CDK5 oligo fluorescence polarization; percent of positive-control signal above neutral wells. actives 0.99% (n = 340,000);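 active = mean activation above about 17%, with every replicate also reaching it, limit read from the data, passing the limit was not always enough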
# SR-BI HDL uptake – blocks mouse SR-BI lipid uptake from DiI-HDL; Q61009; ldlA[mSR-BI] CHO cells, DiI-HDL uptake fluorescence, 3 h; inhibition, % at 12.5 µM; actives 0.96% (n = 320,000); AID 488896;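 active = mean replicate inhibition of at least 70% and a set share of replicates each scoring 70 or more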;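 also: 0% = median of neutral control wells and 100% = median of positive control wells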
# Target sequence (Q61009 whole entry, looked up): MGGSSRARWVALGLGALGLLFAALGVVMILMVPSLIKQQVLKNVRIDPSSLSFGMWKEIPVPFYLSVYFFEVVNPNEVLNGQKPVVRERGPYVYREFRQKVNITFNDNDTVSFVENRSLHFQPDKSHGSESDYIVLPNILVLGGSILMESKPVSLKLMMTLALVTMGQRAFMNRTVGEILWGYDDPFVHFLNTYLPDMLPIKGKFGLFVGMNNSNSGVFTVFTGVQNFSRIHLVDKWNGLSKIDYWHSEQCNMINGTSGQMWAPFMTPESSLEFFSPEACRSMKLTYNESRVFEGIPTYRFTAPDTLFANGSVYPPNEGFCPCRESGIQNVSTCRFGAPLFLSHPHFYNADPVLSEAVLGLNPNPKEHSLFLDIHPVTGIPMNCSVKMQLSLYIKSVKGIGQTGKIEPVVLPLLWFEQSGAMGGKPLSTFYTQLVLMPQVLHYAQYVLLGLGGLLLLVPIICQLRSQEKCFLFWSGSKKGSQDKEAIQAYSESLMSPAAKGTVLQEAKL
# CAL PDZ FP-2 – human CAL PDZ-peptide interaction inhibition; AID 504414; actives 0.02% (n = 330,000); inhibition, % at 20 µM; purified CAL PDZ, TMR-peptide fluorescence polarization, 1 h; Q9HD26;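 active = highest replicate inhibition of at least 40%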;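 also: plate controls were DMSO neutral control wells for no effect and unlabeled competitor peptide control wells for full effect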
#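 Material: tagged CAL PDZ protein CerCALP, purified; buffer or medium: sodium phosphate/NaCl buffer pH 7.4 with TCEP, IgG, Thesit; also added: fluorescent TMR peptide probe; schedule: 1 h incubation at room temperature before polarization reading; technique: fluorescence polarization from S- and P-plane intensities, G-factor corrected; control set: unlabelled peptide and DMSO controls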
# SR-BI uptake up – activators of SR-BI mediated HDL lipid uptake; CHO ldlA[mSR-BI] cells, DiI-HDL uptake fluorescence, 3 h; 100 = double the neutral-control signal; activation, % at 12.5 µM; actives 0.096% (n = 320,000);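 active = mean replicate activation of at least 60% and every replicate at or above 60%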;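 also: 0% = median plate neutral-control signal and 100% = twice that signal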
#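 Material: SR-BI-overexpressing, LDLR-lacking CHO cells | Dosing: Single compound concentration, delivered by pin transfer | Probe or stimulus: Labelled HDL, 10 µg/mL | Signal: Bottom-read cell fluorescence after medium removal, ex 550/em 595 nm | Schedule: 3 h, 37 °C | Evaluation: HDL uptake via cellular fluorescence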
# dFosB act-2 – enhances mouse delta FosB homodimer binding to DNA. shares compounds with dFosB act-1. purified delta FosB, TAMRA-CDK5 oligo fluorescence polarization; normalised: neutral wells 0, positive control 100. activation, % at 24.9 µM. 2,400 tested, under 10 active;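 active = highest replicate activation at or above 34% and every replicate reaching that threshold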;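 also: higher polarization means more probe DNA bound by delta FosB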
# The depositor's hits bear a star; ? = inconclusive; · = no result given. This is a sample that favours compounds with a hit; in the whole collection about 2.8% have one here.
SMILES,CAL PDZ FP-1,dFosB act-1,SR-BI HDL uptake,CAL PDZ FP-2,SR-BI uptake up,dFosB act-2
NNc1ccc2c(C(F)(F)F)cc(C(F)(F)F)nc2n1,-1.7,-3.2,18.6,0.0,-18.6,·
Cc1ccc(NC(=O)C2CC(=O)n3c(nc4ccccc43)N2)cc1Cl (stereo not drawn),·,31.3*,-16.4,-1.6,16.4,-15.7
CCNC1CCC(Nc2ccnc3cc(Cl)ccc23)CC1 (stereo not drawn),-3.6,20.0*,-7.7,-1.1,7.7,6.1
CC(=O)C1=C(O)C(=O)N(c2ccccn2)C1c1ccccc1[N+](=O)[O-] (stereo not drawn),-1.7,0.6,-1.7,-2.0,1.7,·
Cc1csc(NC(=O)c2cc3c(s2)-c2ccccc2OC3)n1,·,34.9*,67.6,0.2,-67.6,-1.6
Cc1cc(C(=O)NNS(=O)(=O)c2cccc(Cl)c2)nn1C(C)(C)C,-2.9,-4.3,6.4,-1.4,-6.4,·
CCOc1ccc(CCNC(=O)COC(=O)C2CC2)cc1OCC,·,-2.3,-0.2,-0.2,0.2,·
COc1ccc(-n2nnnc2SCC(=O)c2ccc3c(c2)OCCO3)cc1,-3.6,22.6*,-38.2,·,38.2,1.7
COc1ccc(NC(=O)c2cc(SC)ccc2Cl)cc1,-2.7,4.2,9.6,-1.4,-9.6,·
Cc1ccc(S(=O)(=O)Nc2ccc(NC(=O)Nc3ccc(F)cc3F)cc2)cc1,1.2,20.2*,3.4,0.4,-3.4,4.5
CCc1ccc(CNC(=O)CCn2nc(C)c3c(C)n(-c4ccccc4)nc3c2=O)cc1,2.1,73.4*,7.6,-0.7,-7.6,6.4
Cc1nn(Cc2ccc(Cl)cc2Cl)c(C)c1NC(=O)Cn1nc([N+](=O)[O-])c(Cl)c1C,-6.9,43.6*,54.0,0.3,-54.0,0.7
Cc1ccc(/C=N\NC(=O)Cc2noc3ccccc23)cc1,-2.5,22.4*,-10.8,·,10.8,?
CCc1ccc(N=C2NC(=O)/C(=C/c3cc(Br)c(OCC(=O)O)c(OC)c3)S2)cc1,-6.9,-10.2,0.9,-8.5,-0.9,·
Cc1cccc(Nc2ccc([N+](=O)[O-])cn2)c1,-0.5,1.9,-1.6,2.9,1.6,·
O=C(N/N=C/c1ccncc1)c1ccncc1,·,-3.2,-12.7,-0.1,12.6,·
O=C(COC(=O)c1cc(S(=O)(=O)Nc2ccccc2Cl)ccc1O)Nc1nc2ccccc2s1,-9.9,32.3*,-12.4,-1.3,12.4,6.8
C#CCOCCOCCOCCNc1nc(N2CCN(C(=O)[C@H]([C@@H](C)CC)n3cc([C@@H](N)CC(C)C)nn3)CC2)nc(N2CCN(C(=O)[C@H](CCCCN)n3cc([C@@H](N)CO)nn3)CC2)n1,-1.3,6.7,-28.6,0.9,28.6,·
COc1ccc2[nH]c3c(=O)n(CCCC(=O)NC4CCC(C)CC4)c(=S)[nH]c3c2c1 (stereo not drawn),-2.1,53.2*,-3.0,-0.8,3.0,-5.5
O=C(Nc1cccc2ccccc12)/C(=C/c1cccc([N+](=O)[O-])c1)NC(=O)c1cccs1,-2.3,24.0*,1.4,-0.5,-1.4,-5.1
O=C(NC1=NCCS1)c1cc(-c2cccc(Br)c2)nc2ccccc12,-4.0,31.0*,-5.2,-1.2,5.2,1.0
O=C(COC(=O)c1ccc(-n2cnnn2)cc1)Nc1cc(Cl)ccc1F,-5.6,12.5,-5.5,-0.7,5.5,·
O=C(Nc1cccc(S(=O)(=O)N2CCCCC2)c1)c1ccc(OCC2CCCO2)cc1 (stereo not drawn),-5.1,·,27.9,0.2,-27.9,·
O=C(CNC(=O)c1n[nH]c2ccccc12)Nc1ccc(F)c(F)c1F,-3.0,23.0*,-1.1,-0.2,1.1,2.8
O=C(Nc1ccon1)c1sc2cc(Cl)ccc2c1Cl,-2.2,40.9*,-18.6,-2.6,18.6,3.6
SMILES,CAL PDZ FP-1,dFosB act-1,SR-BI HDL uptake,CAL PDZ FP-2,SR-BI uptake up,dFosB act-2
CC(C)c1ccc(N(C(=O)c2snc(C(N)=O)c2N)C(C(=O)NC2CCCC2)c2ccncc2)cc1 (stereo not drawn),3.2,40.2*,·,-1.7,·,-1.3
COc1ccc(NC(=O)Cn2cc(C#N)c3ccccc32)cc1,-0.9,41.7*,-1.6,0.4,1.6,1.8
O=C(NCc1ccccc1)c1cccc(COc2ccc3c(c2)CCC3)c1,-1.5,-8.1,-10.5,-0.5,10.5,·
COCCN(C(=O)c1cc(Cl)nc2ccccc12)c1c(N)n(Cc2ccccc2)c(=O)[nH]c1=O,-0.2,-2.6,-15.9,0.0,15.9,·
O=C(CSc1n[nH]c(-c2ccncc2)n1)Nc1ccc(Br)cc1,-1.3,-14.4,-2.1,-2.9,2.1,·
N#C/C(=C/c1cn(-c2ccccc2)nc1-c1cccc(OCc2ccc(F)cc2)c1)C(=O)NCCCn1ccnc1,-0.6,35.4*,-20.2,-1.5,20.2,-1.7
Cc1nn(Cc2ccc(Cl)cc2)c(C)c1NC(=O)Cn1nc([N+](=O)[O-])c(Cl)c1C,·,20.2*,42.0,-4.5,-42.0,8.5
CCN(C(=O)c1ccc2c(c1)OCO2)C12CC3CC(CC(C3)C1)C2,-2.3,2.3,29.0,2.1,-29.0,·
COC(=O)c1cc(Cl)nc2ccccc12,1.6,-0.5,-13.3,-1.5,13.3,·
Cc1ccc(NC(=O)C2CCCO2)c(Br)c1 (stereo not drawn),·,1.7,-9.1,0.1,9.1,·
Cc1cc(C)c2nc(NNC(=O)c3cc(-c4cccs4)nc4ccccc34)sc2c1,-0.5,-12.1,34.7,-1.4,-34.7,·
O=C1COc2ccc(C(=O)COC(=O)/C=C/c3ccc(Br)o3)cc2N1,-11.4,-19.9,-8.3,-1.7,8.3,·
O=C(Cc1ccc(Cl)cc1)NNC1CC(=O)N(c2ccc3ccccc3c2)C1=O (stereo not drawn),-2.7,31.9*,5.1,-0.3,-5.1,2.6
Nc1ccc(S(=O)(=O)Nc2nccc(/C=C/c3ccc(Cl)cc3Cl)n2)cc1,-3.2,39.7*,-0.9,-1.6,0.9,-4.2
COc1ccc(OC)c(NC(=O)COc2ccc(Br)cc2)c1,-1.0,-3.0,8.8,1.2,-8.8,·
CCOc1cccc2sc(NC(=O)c3ccc(Br)s3)nc12,·,32.8*,31.3,-1.4,-31.3,7.0
COc1ccc(-c2cc(=O)oc3c(C)c(OCC(=O)Nc4cccnc4)ccc23)cc1,-8.7,41.3*,54.4,-3.1,-54.4,-6.1
C[C@@H]1CCC[C@@]2(O[C@H](CCO)C[C@H](O)[C@H]2O)O1,-5.7,-10.4,-8.0,0.6,8.0,·
Cc1ccc(NC(=O)c2sc3ncn(CC(=O)N4CCN(c5ccccn5)CC4)c(=O)c3c2C)cc1Cl,-1.6,35.1*,68.0,0.2,-68.0,1.2
Cc1cc(C)c2nc(/N=C(\N)NC(=O)c3ccccc3)nc(C)c2c1,9.5,-11.6,-3.2,-1.7,3.2,·
